Results as given in the EternaBench riboswitch data.

Tested on: MS2 coat protein
Assay: apparent Kd, MS2 coat protein; higher = weaker binding; RNA-MaP array; FMN 200 µM where present
In short: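 The apparent Kd is the median of filtered binding-curve fits, one per cluster, to green signal normalised to red-channel RNA signal and control-cluster median Fmax. The clusters were on Illumina sequencing chips, and stalled E. coli RNA polymerase had transcribed the designs on them. Titration used SNAP-549-labelled MS2 coat protein from 0.7 or 1.5 nM, doubling to 3 µM, without and then with constant ligand, in 100 mM Tris-HCl pH 7.5, 80 mM KCl, 4 mM MgCl2, BSA, DTT, yeast tRNA and Tween-20.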

[1] = designed as: OFF switch for flavin mononucleotide, no ligand
[2] = ligand present: flavin mononucleotide, designed as: OFF switch for flavin mononucleotide
[3] = designed as: ON switch for flavin mononucleotide, no ligand
[4] = ligand present: flavin mononucleotide, designed as: ON switch for flavin mononucleotide

Row | Sequence | apparent Kd [1] [µM] | apparent Kd [2] [µM] | apparent Kd [3] [µM] | apparent Kd [4] [µM]
1 | CUGAGGUCAGGAUAUGCAUGGCGGGACUUGCGUCGUGGCGUGCAGAAGGGACAUGAGGAUCACCCAUGUGGAGG | 0.147 | 0.206 |  | 
2 | AGUGUCAUCGAGAAGGACACGGACAUGAGGAUCACCCAUGUUCCAUGUUGUAGGAUAUCGAUGAUACAGCUACGUUUCGUAGCA |  |  | 0.00501 | 0.0045
3 | AAUUAGGUCACAGGAUAUACUUCAUCCAUAGAUGUAGAAGGGUGUCAGAAUAAUUUCUUACAUGAGGAUCACCCAUGUUUCCAC |  |  | 0.108 | 0.0481
4 | UUUAUACAUGAGGAUCACCCAUGUGAGGAUAUGCUUUAUUAUUAUUAUUAUUAUUAUUGCAGAAGGUACGUUAU | 0.0357 | 0.0361 |  | 
5 | AGCUACGUUUCGUAGCAGCUAGGUGAGGAUAUCCUUAUACAUGAGGAUCACCCAUGUUAGCCAUGGGAGAAGGCGCCUAGAAAG |  |  | 0.328 | 0.0248
6 | ACGAUACAUGAGGAUCACCCAUGUUAGGAUAUACGCAUGCAUGCAUGCAUGCAUGCAAGUAGAAGGAACCAUGC | 0.0275 | 0.0268 |  | 
7 | GAUUGAGAGCAGGAUAUCAUAGAAAUGUAUGAAUGAGAAGGGCUCACAUGAGGAUCACCCAUGUGGUCCUAGAU | 0.0272 | 0.171 |  | 
8 | ACAUGAGAUCGAGGAUAUUUUGUACCUACAUGUGACAUGAGGAUCACCCAUGUGGUAAGUAUGAGAAAGAAGGCGAAGAUAUGU |  |  | 0.0414 | 0.0221
9 | CUUUUGUGAGGAUAUCAGUAGUAAAUAAAUAAAAUUACUACUGAGAAGGCACAUGAGGAUCACCCAUGUUCCUU | 0.0147 | 0.0284 |  | 
10 | GUCGGAAACGACAAGUAGCAAUCGGAGGAUAUUCAUGGAAACAUGAGGAUCACCCAUGUAAAUUGGGAGAAGGCCGAUUGCUAC |  |  | 1.22 | 0.0936
11 | CGAUCGUUGCAGAAGGUUAUAAUUUUAUCUACAUGUUUAACAUGAGGAUCACCCAUGUUUUUGAUGAAGGAUAUGCAAGGGUCG | 0.00688 | 0.00712 |  | 
12 | UUAAUUUAGUGAUAUUAUGACAUUAGAAGGCUGUACAUGUUGAUACAUGAGGAUCACCCAUGUAUAGAGGAUAUAGACAAUUUU | 0.0398 | 0.0938 |  | 
13 | ACAUGAGGAUCACCCAUGUUAAACGAGGAUAUUUGACUGCACAUGAGGUUCACCCAUGUCCUGCCGAAGAAGGUGUGAAUAAUU |  |  | 0.0339 | 0.0326
14 | UAAAAGCUAGGAUAUACAUGAGGAUCACCCAUGUCAACCACACGGAUGCGCCGAGCAUGUAGAAGGAGCACCGG | 0.0182 | 0.0241 |  | 
15 | GGGUACAUCGGAGGAUAUCAUGUAAAUACAUGAGGAUCACCCAUGUCAAUGGAGACAUCGGAGAUUGAGAAGGCCGAUGUACCG |  |  | 0.0861 | 0.34
16 | UUGAUAAGGAGAGGAUAUGGACAUGAGGAUCACCCAUGUACAUGGGAAUAUAUACUGAAUUUUUACUAGAAGGCUUACAUAUUU | 0.0147 | 0.013 |  | 
17 | UUAUUUUUACAGAAGGUUUAAUAAUAUGUAUGAGAAGGAUAUGUAACAUGAGGAUCACCCAUGUUUCGUCUAUAUGAGGAUCAU | 0.00677 | 0.00722 |  | 
18 | UCCACUGCUGAGAAGGGAUACGUCUGGCUCGCAUCAGGAUAUCGAUACAGUGCAGCAUGAGGACAUGAGGAUCACCCAUGUGUG |  |  | 0.104 | 0.0688
19 | GCGAAGAACGAGAAGGCCACAACAUGAGGAUCACCCAUGUCGUGGAGUAUUGGAGGAUAUCGUUAGGCGUCUCAUGAGGACAUA | 0.00592 | 0.00566 |  | 
20 | UCAUGUUUAGAGGAUAUGAUUACUCUAGAGUGAUCAGAAGGCUAGACAUGAGGAUCACCCAUGUCAGAACAUGU | 0.0344 | 0.0248 |  | 
21 | UUAAUUAACAAGAAGGCUAACAUGAGGAUCACCCAUGUUGUACAUGGAUAUAGAGGAUAUUGCUAAUAAUUAUUUAUCAUAAUU | 0.0256 | 0.019 |  | 
22 | AUGCUAUACGAAGGAUAUGGUUACAUGAGGAUCACCCAUGUUAUUCUUGUUUUCUUGUUUAUGUUCCAGAAGGUCGUAUAGCUA | 0.0473 | 0.0382 |  | 
23 | UACAAUCUAUCUGAGGAUAUCAUGAAAAAAACAUGAGGAUCACCCAUGUGCAGGAAAACUGCAUAUGAGAAGGCAGAUAGAUUGU |  |  | 0.77 | 0.0257
24 | UUGUUCUGAGGAUAUACAUGAGGAUCACCCAUGUGUUUCUGCUUGGUGUCUUGCGAAUGUAGAAGGCUGUUCUC | 0.0375 | 0.0402 |  | 
25 | CGAGCUGCUGUGAGGAUAUACCUAUGGAUACAUGGGUAGAAGGCACAUGAGGAUCACCCAUGUCCUGCAGCUCG | 0.0433 | 0.273 |  | 
26 | CUGGAUCACGCAGGAUAUUACAUGAGGAUCACCCAUGUCAGAACUGCAAUAUCGUCUCCUCGUUGUGAGAAGGGCGGAAUCAUA | 0.0138 | 0.0199 |  | 
27 | GUCAGCUCGUGAGGAUAUACAACACUGCUUCGGCAGUGCAUUAAGAUCACAUGAGGAUCACCCAUGUAGAAGGCACGAGCUGAU | 0.015 | 0.313 |  | 
28 | AGUACGUCAGGAUAUCUGAUGUCUAACUUCGGUUAGACAUCAGAGAAGGGACAUGAGGAUCACCCAUGUACUAG | 0.0387 | 0.0426 |  | 

Row | Sequence | apparent Kd [1] [µM] | apparent Kd [2] [µM] | apparent Kd [3] [µM] | apparent Kd [4] [µM]
29 | CUUAGGUGUACAUGAGGAUCACCCAUGUCCCUGGUCAUUAGACAGGAUAUAUGGGCGGUCGCUUCAUAGAAGGGUUAAAUGGGU |  |  | 0.837 | 0.78
30 | UACAUGAGGAUCACCCAUGUUUUGUCGUGUAUGGUAUUUAUCUAGGAUAUCAAUUGAUUUAAUUAUGAGAAGGAGAAUAUUAAU | 0.0365 | 0.0307 |  | 
31 | GACUUGCAGCUAGGAUAUGGGCGAUCACAUGAGGAUCACCCAUGUCAACAUCAAAACAAGAUUAACCAGAAGGAGCCGCGGGCU |  |  | 0.0173 | 0.0639
32 | GUCGUGUGAGGAUAUGGAUAGAAGAAGUGAAAGUAAGCGACCUAGAAGGCACAUGAGGAUCACCCAUGUAUGUG | 0.0453 | 0.0756 |  | 
33 | GUUGGUUAUGUAGGAUAUGCGAGGCGAGCCUAAGCAGAAGGACAUGAGGAUCACCCAUGUAUUGCGGUCUGCGUUCAGAUCGCU | 0.0362 | 0.156 |  | 
34 | CGCUUUAUAUAUUUGGCAAGAAUCAGAAGGCGUUACAUGAGGAUCACCCAUGUUUUGUAUAGUAACGAGGAUAUGAUAUGAGCG | 0.0146 | 0.0148 |  | 
35 | AUCAGCUUGACAGGAUAUACAUGUCAGCGAAAGCUGACAAUCUUAAUAACAUGAGGAUCACCCAUGUAGAAGGGUCGAGCUGAU | 0.0181 | 0.0324 |  | 
36 | AUCAGCUCCUCAGGAUAUACGUCACUGCGUCAGCAGUGUGGUAAGAUCACAUGAGGAUCACCCAUGUAGAAGGGACGAGCUGAU | 0.0318 | 0.14 |  | 
37 | AUCCGACAUGAGGAUCACCCAUGUCAGGAUAUGGACUGACAUCGAAAGGAUGGCAGAACCAGAAGGGACUGGGC | 0.0299 | 0.0562 |  | 
38 | AAAAAACAUGAGGAUCACCCAUGUGAGGAUAUGCGAAAAAAAAAAAAAAAAAAAAAAAGUAGAAGGCACAAAAA | 0.0485 | 0.173 |  | 
39 | CAUUAAUUCAUUAUAGUUAUUAUACAGGAUAUGUUACAUGAGGAUCACCCAUGUUAUCAUGGUAAACAGAAGGGUAUAUAAAGU | 0.0335 | 0.0575 |  | 
40 | AUCAUGUCAGGAUAUCUGAUAUGGAUCUUCGGAUCAAGUUCAGAGAAGGGACAUGAGGAUCACCCAUGUCGAAC | 0.025 | 0.0424 |  | 
41 | CAUUCGUGUCUAGGAUAUGAGUGACAAGCGCGAGAUUUUCUCGCCGCUAGCUCAGAAGGAGACAUGAGGAUCACCCAUGUAAGG | 0.0601 | 0.0118 |  | 
42 | GUAGCAUACCGAGGAUAUCUAUAUAAUAAACAAACAUGAGGAUCACCCAUGUGGCGAAAGCCAAGGGAGAAGGCGGAAUGCUAC |  |  | 0.0356 | 0.0221
43 | GCCAGGCAUGUAGGAUAUCCAUUGCGUCGCGAUGGAGAAGGGCAACACACAUGAGGAUCACCCAUGUGGUCACCCAUGUCGUGU | 0.217 | 0.225 |  | 
44 | UAGCAAACGACCUGUGUGUGACAUGAGGAUCACCCAUGUUAGAGAAGGCCGAUAGCGCCGCGUACGGAGGAUAUCUGACAGGGA | 0.0241 | 0.0303 |  | 
45 | GAUUUCGCAUGAGGAUAUGCUCCCGUUUCGGGAGCAGAAGGCAUGUCAUUAGACAUGAGGAUCACCCAUGUAGUUAAGAUUGAA |  |  | 0.378 | 0.0157
46 | GAUUUGUGACAAUUACAUGAGGAUCACCCAUGUUGUAGUAUGCAGGAUAUGUGGUAUAUUAUUUAACAGAAGGGCAAUAAUUUU |  |  | 0.098 | 0.0464
47 | AGCCAGGAUGAGUACCUGAGCGGGAGAAGGUACGAGGGAUCGUCUGGACAUGAGGAUCACCCAUGUAAGGAUAUCCCGCCUAUU | 0.00869 | 0.015 |  | 
48 | GAAAGAAAUCCAACAUGAGGAUCACCCAUGUUAGGCCAGUGGCAGGAUAUGGUGGGACUGAUGCACCAGAAGGGUCAGGUGGGC |  |  | 0.0179 | 0.01
49 | CGCGAACAGGCUAACAUGAGGAUCACCCAUGUGGACUCAUGGUAGGAUAUCGGGAAGGAGGAAACCGAGAAGGGCCGGUGAGCU |  |  | 0.0656 | 0.0866
50 | CAGCAUAAGUAGAAGGCUAUAUAUUUAAUUAUAUAAGGAUAUACAUGAGGAUCACCCAUGUGUUCCAGCUGAAUAAUAAUAUAU | 0.00549 | 0.00582 |  | 
51 | UUCAUGUGAGGAUAUAAAAUGAAUAUAAAUUAUUAUCUUGAUUAGAAGGCACAUGAGGAUCACCCAUGUCUGAA | 0.0331 | 0.0479 |  | 
52 | AUACAUGAGGAUCACCCAUGUCGCAGGUUAAGGCCCAAACCGAGAAGGGAUUCGGUCAAGCCUAAUCAGGAUAUCGGUGGAGCC |  |  | 0.0934 | 0.0621
53 | GGUUAUUGCAAGGAUAUGCUUUUUUGUGAAAUUGCAGAAGGUGCAACAUGAGGAUCACCCAUGUUGGAUGGGUU | 0.104 | 0.131 |  | 
54 | AGCAAAAUAAGCAAGGAUAUGUAAUUUGGCACAUGAGGAUCACCCAUGUCAAUCCAUUUUUUUGAACAGAAGGUGCAUUUUUUUU |  |  | 0.0382 | 0.0321
55 | UGUGUGUGGCAGGAUAUUCCGGUCGUUGGUCGGGAAGAAGGGUCUACAUGAGGAUCACCCAUGUGACCGGUUGA | 0.027 | 0.0275 |  | 
